What was measured:
Rattus norvegicus [1] = species on record: Rattus norvegicus; experiment: Radioactivity distribution in brain of normal fischer rat after injection of syn-[18F]-FMACBC after 30 min.; type: ADME, organism-based; details: in vivo, 0.5 h
How it was run: (§1)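 Male Fischer 344 rats (200–250 g), normal, fed ad libitum, given ~85 μCi of 18F tracer in 0.3 mL sterile water IV through a tail vein catheter. Anesthesia was ketamine:xylazine IM. Groups of four were killed at 5, 30, 60 and 120 min. Tissues were weighed and gamma-counted against dose standards, decay-corrected, and expressed as mean % injected dose per gram.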

Rattus norvegicus [2] = species on record: Rattus norvegicus; experiment: Radioactivity distribution in blood of normal fischer rat after injection of anti-[18F]FMACBC after 30 min.; type: ADME, organism-based; details: in vivo, 0.5 h; how it was run: as §1
Rattus norvegicus [3] = species on record: Rattus norvegicus; experiment: Radioactivity distribution in muscle of normal fischer rat after injection of syn-[18F]-FMACBC after 30 min.; type: ADME, organism-based, Muscle tissue; details: in vivo, 0.5 h
How it was run: (§2)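 Normal male Fischer 344 rats (200–250 g) were anesthetised with ketamine:xylazine i.m. and given about 85 μCi tracer in 0.3 mL sterile water via a tail vein catheter. Groups of four were killed at 5, 30, 60 and 120 min. Selected tissues were weighed and gamma counted with dose standards, decay-corrected, and expressed as mean %ID/g.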

Rattus norvegicus [4] = species on record: Rattus norvegicus; experiment: Radioactivity distribution in brain of normal fischer rat after injection of syn-[18F]-FMACBC after 5 min.; type: ADME, organism-based; details: in vivo; how it was run: as §1
Rattus norvegicus [5] = species on record: Rattus norvegicus; experiment: Radioactivity distribution in bone of normal fischer rat after injection of anti-[18F]FMACBC after 30 min.; type: ADME, organism-based, Bone element; details: in vivo, 0.5 h; how it was run: as §1
Rattus norvegicus [6] = species on record: Rattus norvegicus; experiment: Radioactivity distribution in pancreas of normal fischer rat after injection of anti-[18F]FMACBC after 30 min.; type: ADME, organism-based; details: in vivo, 0.5 h; how it was run: as §2
Rattus norvegicus [7] = species on record: Rattus norvegicus; experiment: Radioactivity distribution in lung of tumor-bearing fischer rat after injection of anti-[18F]FMACBC after 60 min; type: ADME, organism-based; details: in vivo, 1 h
How it was run: (§3)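 Male Fischer 344 rats with intracranial 9L gliosarcoma (4 × 10^4 cells stereotaxically implanted; used 17–19 days after implantation). About 35 μCi tracer in 0.3 mL sterile water was given by tail vein to awake, restrained rats. Rats were killed at 5, 60 or 120 min. Tissues, tumor and contralateral brain were weighed and gamma counted, decay-corrected, and expressed as %ID/g; n = 3–5 per time point.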

Rattus norvegicus [8] = species on record: Rattus norvegicus; experiment: Radioactivity distribution in kidney of tumor-bearing fischer rat after injection of syn-[18F]-FMACBC after 5 min; type: ADME, organism-based; details: in vivo
How it was run: (§4)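 Male Fischer 344 rats carrying intracranial rat 9L gliosarcoma, made by stereotaxic injection of 4 × 10^4 cells 17–19 days before. Awake restrained rats received ~35 μCi of 18F tracer in 0.3 mL sterile water IV by tail vein and were killed at 5, 60 or 120 min, n = 3–5. Tissues were weighed, gamma-counted, decay-corrected and expressed as % injected dose per gram.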

Rattus norvegicus [9] = species on record: Rattus norvegicus; experiment: Radioactivity distribution in brain of tumor-bearing fischer rat after injection of anti-[18F]FMACBC after 5 min; type: ADME, organism-based; details: in vivo; how it was run: as §4
Rattus norvegicus [10] = species on record: Rattus norvegicus; experiment: Radioactivity distribution in tumor of tumor-bearing fischer rat after injection of anti-[18F]FMACBC after 60 min; type: ADME, organism-based; details: in vivo, 1 h; how it was run: as §3
Rattus norvegicus [11] = species on record: Rattus norvegicus; experiment: Radioactivity distribution in tumor of tumor-bearing fischer rat after injection of anti-[18F]FMACBC after 5 min; type: ADME, organism-based; details: in vivo; how it was run: as §3
Rattus norvegicus [12] = species on record: Rattus norvegicus; experiment: Radioactivity distribution in muscle of normal fischer rat after injection of anti-[18F]FMACBC after 60 min.; type: ADME, organism-based, Muscle tissue; details: in vivo, 1 h; how it was run: as §2
Rattus norvegicus [13] = species on record: Rattus norvegicus; experiment: Radioactivity distribution in bone of normal fischer rat after injection of syn-[18F]-FMACBC after 5 min.; type: ADME, organism-based, Bone element; details: in vivo; how it was run: as §1
Rattus norvegicus [14] = species on record: Rattus norvegicus; experiment: Radioactivity distribution in kidney of tumor-bearing fischer rat after injection of anti-[18F]FMACBC after 120 min; type: ADME, organism-based; details: in vivo, 2 h; how it was run: as §4
Rattus norvegicus [15] = species on record: Rattus norvegicus; experiment: Radioactivity distribution in testis of normal fischer rat after injection of syn-[18F]-FMACBC after 60 min.; type: ADME, organism-based; details: in vivo, 1 h; how it was run: as §2
Rattus norvegicus [16] = species on record: Rattus norvegicus; experiment: Radioactivity distribution in lung of normal fischer rat after injection of anti-[18F]FMACBC after 60 min.; type: ADME, organism-based; details: in vivo, 1 h; how it was run: as §2
Rattus norvegicus [17] = species on record: Rattus norvegicus; experiment: Radioactivity distribution in kidney of tumor-bearing fischer rat after injection of anti-[18F]FMACBC after 5 min; type: ADME, organism-based; details: in vivo; how it was run: as §4
Rattus norvegicus [18] = species on record: Rattus norvegicus; experiment: Radioactivity distribution in brain of normal fischer rat after injection of anti-[18F]FMACBC after 120 min.; type: ADME, organism-based; details: in vivo, 2 h; how it was run: as §1
Rattus norvegicus [19] = species on record: Rattus norvegicus; experiment: Radioactivity distribution in pancreas of tumor-bearing fischer rat after injection of anti-[18F]FMACBC after 5 min; type: ADME, organism-based; details: in vivo; how it was run: as §3
Rattus norvegicus [20] = species on record: Rattus norvegicus; experiment: Radioactivity distribution in pancreas of tumor-bearing fischer rat after injection of syn-[18F]-FMACBC after 60 min; type: ADME, organism-based; details: in vivo, 1 h; how it was run: as §3
Rattus norvegicus [21] = species on record: Rattus norvegicus; experiment: Radioactivity distribution in liver of normal fischer rat after injection of anti-[18F]FMACBC after 120 min.; type: ADME, organism-based; details: in vivo, 2 h; how it was run: as §1
Rattus norvegicus [22] = species on record: Rattus norvegicus; experiment: Radioactivity distribution in testis of normal fischer rat after injection of syn-[18F]-FMACBC after 120 min.; type: ADME, organism-based; details: in vivo, 2 h; how it was run: as §2
Rattus norvegicus [23] = species on record: Rattus norvegicus; experiment: Radioactivity distribution in pancreas of normal fischer rat after injection of anti-[18F]FMACBC after 60 min.; type: ADME, organism-based; details: in vivo, 1 h; how it was run: as §2
Rattus norvegicus [24] = species on record: Rattus norvegicus; experiment: Radioactivity distribution in muscle of tumor-bearing fischer rat after injection of anti-[18F]FMACBC after 5 min; type: ADME, organism-based, Muscle tissue; details: in vivo; how it was run: as §3
Rattus norvegicus [25] = species on record: Rattus norvegicus; experiment: Radioactivity distribution in liver of normal fischer rat after injection of anti-[18F]FMACBC after 5 min.; type: ADME, organism-based; details: in vivo; how it was run: as §1
Rattus norvegicus [26] = species on record: Rattus norvegicus; experiment: Radioactivity distribution in bone of tumor-bearing fischer rat after injection of syn-[18F]-FMACBC after 60 min; type: ADME, organism-based, Bone element; details: in vivo, 1 h; how it was run: as §4
Rattus norvegicus [27] = species on record: Rattus norvegicus; experiment: Radioactivity distribution in lungs of normal fischer rat after injection of syn-[18F]-FMACBC after 30 min.; type: ADME, organism-based, Lung; details: in vivo, 0.5 h; how it was run: as §2
Rattus norvegicus [28] = species on record: Rattus norvegicus; experiment: Radioactivity distribution in spleen of normal fischer rat after injection of syn-[18F]-FMACBC after 60 min.; type: ADME, organism-based; details: in vivo, 1 h; how it was run: as §2
Rattus norvegicus [29] = species on record: Rattus norvegicus; experiment: Radioactivity distribution in liver of normal fischer rat after injection of syn-[18F]-FMACBC after 120 min.; type: ADME, organism-based; details: in vivo, 2 h; how it was run: as §1
Rattus norvegicus [30] = species on record: Rattus norvegicus; experiment: Radioactivity distribution in heart of normal fischer rat after injection of anti-[18F]FMACBC after 30 min.; type: ADME, organism-based; details: in vivo, 0.5 h; how it was run: as §1
Rattus norvegicus [31] = species on record: Rattus norvegicus; experiment: Radioactivity distribution in pancreas of normal fischer rat after injection of syn-[18F]-FMACBC after 60 min.; type: ADME, organism-based; details: in vivo, 1 h; how it was run: as §2
Rattus norvegicus [32] = species on record: Rattus norvegicus; experiment: Radioactivity distribution in tumor of tumor-bearing fischer rat after injection of syn-[18F]-FMACBC after 60 min; type: ADME, organism-based; details: in vivo, 1 h; how it was run: as §3
Rattus norvegicus [33] = species on record: Rattus norvegicus; experiment: Radioactivity distribution in liver of normal fischer rat after injection of anti-[18F]FMACBC after 60 min.; type: ADME, organism-based; details: in vivo, 1 h; how it was run: as §1
Rattus norvegicus [34] = species on record: Rattus norvegicus; experiment: Radioactivity distribution in kidney of tumor-bearing fischer rat after injection of syn-[18F]-FMACBC after 120 min; type: ADME, organism-based; details: in vivo, 2 h; how it was run: as §4
Rattus norvegicus [35] = species on record: Rattus norvegicus; experiment: Radioactivity distribution in spleen of normal fischer rat after injection of anti-[18F]FMACBC after 120 min.; type: ADME, organism-based; details: in vivo, 2 h; how it was run: as §2
Rattus norvegicus [36] = species on record: Rattus norvegicus; experiment: Radioactivity distribution in liver of tumor-bearing fischer rat after injection of syn-[18F]-FMACBC after 60 min; type: ADME, organism-based; details: in vivo, 1 h; how it was run: as §3
Rattus norvegicus [37] = species on record: Rattus norvegicus; experiment: Radioactivity distribution in blood of tumor-bearing fischer rat after injection of syn-[18F]-FMACBC after 5 min; type: ADME, organism-based; details: in vivo; how it was run: as §4
Rattus norvegicus [38] = species on record: Rattus norvegicus; experiment: Radioactivity distribution in testis of tumor-bearing fischer rat after injection of anti-[18F]FMACBC after 60 min; type: ADME, organism-based; details: in vivo, 1 h; how it was run: as §3
Rattus norvegicus [39] = species on record: Rattus norvegicus; experiment: Radioactivity distribution in spleen of normal fischer rat after injection of anti-[18F]FMACBC after 30 min.; type: ADME, organism-based; details: in vivo, 0.5 h; how it was run: as §2
Rattus norvegicus [40] = species on record: Rattus norvegicus; experiment: Radioactivity distribution in pancreas of tumor-bearing fischer rat after injection of anti-[18F]FMACBC after 120 min; type: ADME, organism-based; details: in vivo, 2 h; how it was run: as §3
Rattus norvegicus [41] = species on record: Rattus norvegicus; experiment: Radioactivity distribution in pancreas of normal fischer rat after injection of syn-[18F]-FMACBC after 120 min.; type: ADME, organism-based; details: in vivo, 2 h; how it was run: as §2

`N[C@]1(C(=O)O)C[C@@H](CF)C1` showed an ID/g (Rattus norvegicus [1]) of 0.24%, an ID/g (Rattus norvegicus [2]) of 0.39% and an ID/g (Rattus norvegicus [3]) of 0.58%. It also gave an ID/g (Rattus norvegicus [4]) of 0.26%, an ID/g (Rattus norvegicus [5]) of 0.31% and an ID/g (Rattus norvegicus [6]) of 4.13%. The ID/g (Rattus norvegicus [7]) was 0.38%, the ID/g (Rattus norvegicus [8]) was 0.59% and the ID/g (Rattus norvegicus [9]) was 0.17%. The ID/g (Rattus norvegicus [10]) was 2.5%, the ID/g (Rattus norvegicus [11]) was 1.28% and the ID/g (Rattus norvegicus [12]) was 0.61%. The ID/g (Rattus norvegicus [13]) was 0.7%, the ID/g (Rattus norvegicus [14]) was 0.79% and the ID/g (Rattus norvegicus [15]) was 0.23%. The ID/g (Rattus norvegicus [16]) was 0.41%, the ID/g (Rattus norvegicus [17]) was 0.96% and the ID/g (Rattus norvegicus [18]) was 0.25%. The ID/g (Rattus norvegicus [19]) was 3.26%, the ID/g (Rattus norvegicus [20]) was 2.08% and the ID/g (Rattus norvegicus [21]) was 0.48%. The ID/g (Rattus norvegicus [22]) was 0.22%, the ID/g (Rattus norvegicus [23]) was 3.83% and the ID/g (Rattus norvegicus [24]) was 0.57%. It also gave an ID/g (Rattus norvegicus [25]) of 0.81%, an ID/g (Rattus norvegicus [26]) of 0.12% and an ID/g (Rattus norvegicus [27]) of 0.46%. The ID/g (Rattus norvegicus [28]) was 0.54%, the ID/g (Rattus norvegicus [29]) was 0.52% and the ID/g (Rattus norvegicus [30]) was 0.68%. It also gave an ID/g (Rattus norvegicus [31]) of 3.13%, an ID/g (Rattus norvegicus [32]) of 1.59% and an ID/g (Rattus norvegicus [33]) of 0.47%. For the same compound, the ID/g (Rattus norvegicus [34]) was 0.34%, the ID/g (Rattus norvegicus [35]) was 0.47% and the ID/g (Rattus norvegicus [36]) was 0.33%. It also gave an ID/g (Rattus norvegicus [37]) of 0.44%, an ID/g (Rattus norvegicus [38]) of 0.26% and an ID/g (Rattus norvegicus [39]) of 0.63%. The ID/g (Rattus norvegicus [40]) was 2.17% and the ID/g (Rattus norvegicus [41]) was 3.88%.
